How the values were obtained:
[1] = test system: SW480; assay: GI50 growth inhibition assay; type: cell-based; conditions: Homo sapiens, SW480, 96 h
Summary of the method: (§1)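 Cell lines were grown in DMEM or RPMI with 10% FBS and pen-strep at 37°C, 5% CO₂, and were mycoplasma-negative. Cells were seeded at 2.5×10³ per 0.1 ml per well, and test compound was added 24 hrs later at the indicated concentrations. Viable cells were measured by resazurin (Cell Titer Blue) read-out 96 hrs post-treatment in duplicate wells.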

[2] = plasma level pharmacokinetics; type: in vivo, CD-1 mice; conditions: for area under the curve (AUC) as molar concentration / area under the curve (AUC): plasma
Summary of the method: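 Female CD-1 mice (10–12 weeks) received 50mg/kg test compound dissolved in water, ip or by oral gavage. Sampling was at 10, 30 min and 1, 2, 4, 8 h, n=2 per time point, with heart-puncture blood into heparin/EDTA tubes. Plasma was analysed by LC/MS, and AUC was calculated by the trapezoidal rule.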

[3] = test system: MDA-MB-157; assay: GI50 growth inhibition assay; type: cell-based; conditions: Homo sapiens, MDA-MB-157, 96 h
Summary of the method: as §1

[4] = previous studies; cited from earlier work
[5] = test system: MIA-PaCa-2; assay: GI50 growth inhibition assay; type: cell-based; conditions: Homo sapiens, MIA PaCa-2, 96 h
Summary of the method: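 Cells from ATCC were grown in DMEM or RPMI with 10% FBS and penicillin-streptomycin at 37°C, humidified, 5% CO₂, and tested mycoplasma-negative. They were seeded at 2.5×10³ cells per 0.1 ml per well. Test compound was added 24 hrs after plating at a range of concentrations. Viable cells were measured by Cell Titer Blue from duplicate wells 96 hrs after treatment.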

[6] = test system: Z138C cells; assay: cell cycle distribution, propidium iodide flow cytometry; type: cell-based, human; conditions: 24 hours
Summary of the method: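 Z138C cells were treated with DMSO or increasing concentrations of test compound for 24 hours. They were then ethanol-fixed, PBS-washed and stained with RNase plus propidium iodide at 37°C for 20 min. DNA content was measured by flow cytometry to assign cell-cycle phases.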

## CN1CCN(c2ccc(Nc3ncc4cc(C#N)c(=O)n(C5CCCC5)c4n3)cc2)CC1 [ON123300, 8-cyclopentyl-2-[4-(4-methyl-piperazin-1-yl)-phenylamino]-7-oxo-7,8-dihydro-pyrid o[2,3-d]pyrimidine-6-carbonitrile]
[1]
  GI50: 100 nM
[2]; mice
  oral bioavailability: orally bio-available
[2]; 50mg/kg ip
  area under the curve (AUC) as molar concentration: 16.71 µM/ml/hr
[2]; 50mg/kg ip injection
  area under the curve (AUC): 7.18 µg/mL/h
[2]; 50mg/kg oral gavage (po)
  area under the curve (AUC): 2.78 µg/mL/h
[2]; 50mg/kg po
  area under the curve (AUC) as molar concentration: 6.47 µM/ml/hr
[3]
  GI50: 250 nM
[4]
  blood-brain barrier crossing: readily crosses the blood-brain barrier
[5]
  GI50: 250 nM
[6]
  concentrations at which cells accumulated in the G1 phase: 0.1 to 1.0 µM
[6]; for ON123300 at higher concentrations
  accumulation of cells in the sub-G1 phase: eventually accumulated in the sub-G1 phase

Source: paper PMC4703501 (Leukemia, 2015)
